Data: ChEMBL document CHEMBL2146434, “Synthesis and biological evaluation of new amino acid and dipeptide derivatives of neocryptolepine as anticancer agents” (J Med Chem, 2012)
Structures can show the parent of a compound that is named as a salt.

Columns and labels:
MCF7 = test: Cytotoxicity against human MCF7 cells after 72 hrs by SRB assay; type: functional, cell-based; conditions: MCF7, 72 h
How it was run: (§1)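 IC50 is the compound concentration giving 50% inhibition of cell proliferation. It was determined on normal mouse BALB/3T3 fibroblasts and on human A549, MCF-7 and LoVo cancer lines, with doxorubicin hydrochloride and DiMIQ as reference compounds.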

LoVo = test: Cytotoxicity against human LoVo cells after 72 hrs by SRB assay; type: functional, cell-based; how it was run: as §1
KB = test: Cytotoxicity against human KB cells after 72 hrs by SRB assay; type: functional, cell-based
[1] = Solubility of the compound in water; type: physicochemical; conditions: buffer
[2] = Ratio of IC50 for compound to ratio of IC50 for DiMIQ for BALB mouse 3T3 cells; type: cell-based; conditions: read-out: Ratio IC50
[3] = system: Lewis lung carcinoma cell line; test: Antineoplastic activity against mouse LLC cells xenografted in C57BL/6 mouse assessed as tumor growth inhibition at 15 mg/kg/day, ip administered on day 9 to day 13 of tumor implantation measured on day 21; type: functional; conditions: route intraperitoneal, read-out: TGI
How it was run: (§2)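 Mice bore Lewis lung carcinoma (LLC) inoculated subcutaneously and received test agents intraperitoneally at 15–50 mg kg⁻¹ day⁻¹ from day 9 or day 10. A single 100 mg/kg cyclophosphamide dose was the cytostatic control. Tumor growth was followed as the group median, and TGI% was calculated from medians versus untreated controls. Significance was tested by nonparametric Kruskal–Wallis multiple comparison, p < 0.05.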

Mus musculus [4] = test: Toxicity in C57BL/6 mouse xenografted with mouse LLC cells at 15 mg/kg/day, ip administered on day 9 to day 13 of tumor implantation; type: organism-based; design: route intraperitoneal; conditions: in vivo
How it was run: (§3)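 Mouse Lewis lung carcinoma (LLC) cells inoculated sc into mice. Daily dosing from day 9: 15 mg kg⁻¹ day⁻¹ through day 13 or 30 mg kg⁻¹ day⁻¹ through day 12; 25 or 50 mg kg⁻¹ day⁻¹ through day 13. Route is given as ip in tables and text but sc in figure legends. Body weight monitored for loss alongside tumor growth. Single 100 mg/kg cyclophosphamide dose as cytostatic control.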

[5] = system: Lewis lung carcinoma cell line; test: Antineoplastic activity against mouse LLC cells xenografted in C57BL/6 mouse assessed as tumor growth inhibition at 15 mg/kg/day, ip administered on day 9 to day 13 of tumor implantation measured on day 11; type: functional; conditions: route intraperitoneal, read-out: TGI; how it was run: as §2
Mus musculus [6] = test: Toxicity in C57BL/6 mouse xenografted with mouse LLC cells assessed as body weight loss at 15 mg/kg/day, sc administered on day 9 to day 13 of tumor implantation; type: organism-based; design: route subcutaneous; conditions: in vivo
How it was run: (§4)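 Body weight was tracked in C57BL/6 mice bearing subcutaneously inoculated LLC during therapy given daily from day 9 to day 13. A single 100 mg/kg dose of cyclophosphamide served as the cytostatic control group.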

[7] = system: Lewis lung carcinoma cell line; test: Antineoplastic activity against mouse LLC cells xenografted in C57BL/6 mouse assessed as tumor growth inhibition at 15 mg/kg/day, ip administered on day 9 to day 13 of tumor implantation measured on day 18; type: functional; conditions: route intraperitoneal, read-out: TGI; how it was run: as §2
[8] = system: Lewis lung carcinoma cell line; test: Antineoplastic activity against mouse LLC cells xenografted in C57BL/6 mouse assessed as tumor growth inhibition at 30 mg/kg/day, ip administered on day 9 to day 12 of tumor implantation measured on day 21; type: functional; conditions: route intraperitoneal, read-out: TGI; how it was run: as §2
Mus musculus [9] = test: Toxicity in C57BL/6 mouse xenografted with mouse LLC cells assessed as body weight loss at 30 mg/kg/day, ip administered on day 9 to day 12 of tumor implantation; type: organism-based; design: route intraperitoneal; conditions: in vivo; how it was run: as §3
A549 = test: Cytotoxicity against human A549 cells after 72 hrs by SRB assay; type: functional, cell-based; conditions: A549, 72 h; how it was run: as §1
Mus musculus [10] = test: Toxicity in C57BL/6 mouse xenografted with mouse LLC cells at 30 mg/kg/day, ip administered on day 9 to day 12 of tumor implantation; type: organism-based; design: route intraperitoneal; conditions: in vivo; how it was run: as §3
[11] = system: Lewis lung carcinoma cell line; test: Antineoplastic activity against mouse LLC cells xenografted in C57BL/6 mouse assessed as tumor growth inhibition at 15 mg/kg/day, ip administered on day 9 to day 13 of tumor implantation measured on day 14; type: functional; conditions: route intraperitoneal, read-out: TGI; how it was run: as §2
[12] = system: Lewis lung carcinoma cell line; test: Antineoplastic activity against mouse LLC cells xenografted in C57BL/6 mouse assessed as tumor growth inhibition at 30 mg/kg/day, ip administered on day 9 to day 12 of tumor implantation measured on day 18; type: functional; conditions: route intraperitoneal, read-out: TGI; how it was run: as §2
[13] = Octanol-water partition coefficient, log P of the compound in PBS buffer at pH 7.4 by spectrophotometric analysis; type: physicochemical
How it was run: (§5)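 Octanol–water partitioning, with log P defined as log(C_octanol/C_water). Compound in the aqueous phase was measured spectrophotometrically, and octanol content was obtained by subtracting the supernatant concentration from the total. Values are the mean of two independent experiments, each run in triplicate.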

[14] = system: Lewis lung carcinoma cell line; test: Antineoplastic activity against mouse LLC cells xenografted in C57BL/6 mouse assessed as tumor growth inhibition at 30 mg/kg/day, ip administered on day 9 to day 12 of tumor implantation measured on day 23; type: functional; conditions: route intraperitoneal, read-out: TGI; how it was run: as §2
Mus musculus [15] = test: Toxicity in C57BL/6 mouse xenografted with mouse LLC cells assessed as body weight loss at 50 mg/kg/day, sc administered on day 9 to day 13 of tumor implantation; type: organism-based; design: route subcutaneous; conditions: in vivo; how it was run: as §3
[16] = system: Lewis lung carcinoma cell line; test: Antineoplastic activity against mouse LLC cells xenografted in C57BL/6 mouse assessed as tumor growth inhibition at 30 mg/kg/day, ip administered on day 9 to day 12 of tumor implantation measured on day 16; type: functional; conditions: route intraperitoneal, read-out: TGI; how it was run: as §2
[17] = Octanol-water partition coefficient, log P of the compound in citric buffer at pH 2.5 by spectrophotometric analysis; type: physicochemical; how it was run: as §5
[18] = Dissociation constant, pKa of the compound in PBS buffer at 5 uM at pH 2 to 10 by UV-spectrophotometric analysis; type: physicochemical
How it was run: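 UV spectrophotometric titration at a final compound concentration of 5 μM. At this concentration the absorbance–concentration relationship stayed linear. pKa was read from spectral changes across pH.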

[19] = system: Lewis lung carcinoma cell line; test: Antineoplastic activity against mouse LLC cells xenografted in C57BL/6 mouse assessed as tumor growth inhibition at 15 mg/kg/day, ip administered on day 9 to day 13 of tumor implantation measured on day 16; type: functional; conditions: route intraperitoneal, read-out: TGI; how it was run: as §2
[20] = system: Lewis lung carcinoma cell line; test: Antineoplastic activity against mouse LLC cells xenografted in C57BL/6 mouse assessed as tumor growth inhibition at 15 mg/kg/day, ip administered on day 9 to day 13 of tumor implantation measured on day 23; type: functional; conditions: route intraperitoneal, read-out: TGI; how it was run: as §2
[21] = Toxicity in human erythrocytes assessed as hemolysis at 0.3 mM after 30 mins by spectrophotometric analysis; type: cell-based, Erythrocyte; conditions: read-out: Activity
How it was run: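 Human erythrocyte suspension under isotonic conditions (pH 7.4, hematocrit 50%). Compound added across a concentration series and incubated 30 min at 37 °C before hemolysis was scored. Mean ± SD of three individual determinations. Statistics by Mann–Whitney U test, p < 0.05.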

Mus musculus [22] = test: Toxicity in C57BL/6 mouse xenografted with mouse LLC cells assessed as body weight loss at 30 mg/kg/day, sc administered on day 9 to day 12 of tumor implantation; type: organism-based; design: route subcutaneous; conditions: in vivo; how it was run: as §3
Mus musculus [23] = test: Toxicity in C57BL/6 mouse xenografted with mouse LLC cells assessed as body weight loss at 15 mg/kg/day, ip administered on day 9 to day 13 of tumor implantation; type: organism-based; design: route intraperitoneal; conditions: in vivo; how it was run: as §4
[24] = system: Lewis lung carcinoma cell line; test: Antineoplastic activity against mouse LLC cells xenografted in C57BL/6 mouse assessed as tumor growth inhibition at 30 mg/kg/day, ip administered on day 9 to day 12 of tumor implantation measured on day 14; type: functional; conditions: route intraperitoneal, read-out: TGI; how it was run: as §2
[25] = system: Lewis lung carcinoma cell line; test: Antineoplastic activity against mouse LLC cells xenografted in C57BL/6 mouse assessed as tumor growth inhibition at 30 mg/kg/day, ip administered on day 9 to day 12 of tumor implantation measured on day 11; type: functional; conditions: route intraperitoneal, read-out: TGI; how it was run: as §2

solubility [1]	logD [13]	Compound	IC50 (MCF7)	IC50 (LoVo)	IC50 (KB)	selectivity ratio [2]	inhibition in vivo at 15 mg/kg/day [3]	Activity (Mus musculus [4])	inhibition in vivo at 15 mg/kg/day [5]	Activity (Mus musculus [6])	inhibition in vivo at 15 mg/kg/day [7]	inhibition in vivo at 30 mg/kg/day [8]	Activity (Mus musculus [9])	IC50 (A549)	Activity (Mus musculus [10])	inhibition in vivo at 15 mg/kg/day [11]	inhibition in vivo at 30 mg/kg/day [12]	inhibition in vivo at 30 mg/kg/day [14]	Activity (Mus musculus [15])	inhibition in vivo at 30 mg/kg/day [16]	other results
–	–	COc1cccc2c1C(=O)c1c(O)c3c(c(O)c1C2=O)C[C@@](O)(C(=O)CO)C[C@@H]3O[C@H]1C[C@H](N)[C@H](O)[C@H](C)O1 [DOXORUBICIN HYDROCHLORIDE]	440 nM	110 nM	840 nM	–	–	–	–	–	–	–	–	–	–	–	–	–	–	–	–
soluble	–	Cc1c2c3cc(NC(=O)[C@@H](N)Cc4cnc[nH]4)ccc3nc-2n(C)c2ccccc12.Cl	–	–	3460 nM	–	–	–	–	–	–	–	–	–	–	–	–	–	–	–	–
–	–	Cc1c2ccccc2nc2c1c1cc(NC(=O)[C@@H](N)Cc3cnc[nH]3)ccc1n2C	–	–	5960 nM	–	–	–	–	–	–	–	–	–	–	–	–	–	–	–	–
–	–	Cc1c2ccccc2nc2c1c1cc(NC(=O)[C@@H]3CCCN3)ccc1n2C	–	–	4390 nM	–	–	–	–	–	–	–	–	–	–	–	–	–	–	–	–
soluble	0.6	Cc1c2c3cc(NC(=O)CN)ccc3nc-2n(C)c2ccccc12.Cl.Cl	1450 nM	880 nM	670 nM	5	26.1%	Toxic	42.4%	<= 15%	0%	13.5%	<= 15%	1310 nM	Toxic	47.4%	14.3%	19.7%	<= 15%	55.3%	logP [17]: -1.9; pKa at 5 µM [18]: 7.2; inhibition in vivo at 15 mg/kg/day [19]: 23.9%; inhibition in vivo at 15 mg/kg/day [20]: 25.8%; hemolysis at 0.5 h, 300 µM [21]: 42.5%; Activity (Mus musculus [22]): <= 15%; Activity (Mus musculus [23]): <= 15%; inhibition in vivo at 30 mg/kg/day [24]: 54.7%; inhibition in vivo at 30 mg/kg/day [25]: 50.1%
soluble	1.4	Cc1c2c3cc(NC(=O)[C@@H]4CCCN4)ccc3nc-2n(C)c2ccccc12.Cl.Cl	820 nM	810 nM	420 nM	5	0%	Toxic	42%	<= 15%	8.38%	37.9%	<= 15%	480 nM	Toxic	42.6%	50%	41.1%	<= 15%	75.8%	logP [17]: -1.9; pKa at 5 µM [18]: 7.2; inhibition in vivo at 15 mg/kg/day [19]: 47.7%; inhibition in vivo at 15 mg/kg/day [20]: 24.6%; Activity (Mus musculus [22]): <= 15%; Activity (Mus musculus [23]): <= 15%; inhibition in vivo at 30 mg/kg/day [24]: 74%; inhibition in vivo at 30 mg/kg/day [25]: 61.2%
